# Screening data (PubChem)
# Shown are actives, neighbours in structure and some others; about 2.1% of the full set was active somewhere.
# RanGTP-Impb inh: inhibitors of RanGTP-importin-beta interaction, primary screen, biochemical, FRET, CFP-Ran, YFP-importin-beta, homogeneous | Ran GTPase (GTP-bound) - importin-beta complex | cell-free CFP-Ran/YFP-importin-beta FRET ratio | inhibition, % (no concentration beside the values) | hit rate 1.1% among 300,000;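 active means more than half of the replicate wells show a fall in the fluorescence ratio signal beyond about 16%, limit read from the data, passing the limit was not always enough; inconclusive means exactly half of the replicate wells pass the set limit; inactive means fewer than half of replicates pass the limit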;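 further: 0% = DMSO wells and 100% = Ran loaded with GDP instead of GTP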
# L929 necroptosis: inhibitors of zVAD-triggered necroptosis, primary screen, L929 cells. hit rate 0.38% among 220,000. viability rescue, % at 10 µM. L929 zVAD necroptosis rescue, ATP luminescence, 24 h; with zVAD 60 µM;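 active means activation, scaled between plate controls, above about 75%, limit read from the data; inactive means activation under that limit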;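 further: 0% = zVAD with DMSO and 100% = DMSO alone without zVAD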
# Hck Nef HTS: inhibitors of Nef-activated human Hck kinase, primary screen, biochemical, Z-Lyte FRET, 384-well, Hck-YEEI. Tyrosine-protein kinase HCK (Homo sapiens), P08631. Recombinant Hck-YEEI plus Nef, Z-Lyte FRET kinase assay. inhibition, % at 20 µM. hit rate 0.68% among 220,000;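 active means Hck-Nef kinase inhibition above about 50%, limit read from the data; inactive means inhibition below that limit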;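 further: 0% = DMSO with Hck plus Nef and 100% = Hck alone without Nef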
# Runt-SMMHC FRET: inhibitors of RUNX1 Runt–CBFb-SMMHC binding, primary screen, biochemical, FRET, Cerulean-Runt, Venus-CBFb-SMMHC, uHTS; Cerulean-Runt/Venus-CBFb-SMMHC FRET ratio 530/480, 1 h; inhibition, % at 20 µM; hit rate 0.74% among 220,000;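 active means mean inhibition across duplicate retests at 20 µM reaching about 50%, limit read from the data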;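 further: 0% = DMSO wells and 100% = wells with excess untagged CBFb-SMMHC; inhibitors lower the FRET ratio by blocking Runt binding to CBFb-SMMHC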
# Target sequence (Q01196 whole entry, looked up): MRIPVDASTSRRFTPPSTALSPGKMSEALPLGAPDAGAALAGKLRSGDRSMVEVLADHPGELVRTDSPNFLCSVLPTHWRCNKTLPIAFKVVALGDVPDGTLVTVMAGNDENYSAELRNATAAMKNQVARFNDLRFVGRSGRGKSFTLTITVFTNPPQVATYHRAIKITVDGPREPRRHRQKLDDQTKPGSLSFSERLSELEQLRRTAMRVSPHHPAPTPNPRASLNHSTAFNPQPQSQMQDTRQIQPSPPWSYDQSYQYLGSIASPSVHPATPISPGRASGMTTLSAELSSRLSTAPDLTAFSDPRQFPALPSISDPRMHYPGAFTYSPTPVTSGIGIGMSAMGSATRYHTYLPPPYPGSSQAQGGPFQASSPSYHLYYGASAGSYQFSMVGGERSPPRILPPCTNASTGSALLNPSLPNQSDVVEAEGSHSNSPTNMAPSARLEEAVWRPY
# Target sequence (Q13951 whole entry, looked up): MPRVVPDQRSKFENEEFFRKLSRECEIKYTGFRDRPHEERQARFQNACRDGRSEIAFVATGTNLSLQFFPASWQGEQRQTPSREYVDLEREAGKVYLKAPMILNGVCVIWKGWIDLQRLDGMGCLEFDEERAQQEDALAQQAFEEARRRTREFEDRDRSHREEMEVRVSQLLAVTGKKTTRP
# Runt-CBFb FRET: inhibitors of RUNX1 Runt–CBFb binding, primary screen, biochemical, FRET, Cerulean-Runt, Venus-CBFb, uHTS. Runt-related transcription factor 1 (Homo sapiens) + Core-binding factor subunit beta …. Cerulean-Runt/Venus-CBFb FRET ratio 530/480, 1 h. inhibition, % at 20 µM. hit rate 0.46% among 220,000. AID 1496, 2009;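 active means inhibition over about 50% at 20 µM in the single-dose screen, limit read from the data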;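 further: 0% = DMSO wells and 100% = excess unlabeled CBFb competitor control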
#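 Measured by: fluorescence energy transfer, 422 nm excitation, 530/480 nm emission; test system: Cerulean-tagged RUNX1 Runt domain (FRET donor) fusion protein; buffer or medium: Tris pH 7.5 buffer with BSA; compound: one dose, 20 µM compound, 1% DMSO; times: two 1 h room-temperature incubations shielded from light; benchmarks: unlabeled CBFb 5 µM, positive control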
# TNF death inh: inhibitors of TNF-alpha triggered necroptosis, primary screen, cell-based, Jurkat FADD-/-, single concentration; hit rate 0.068% among 220,000; Jurkat FADD-/- TNF necroptosis rescue, ATP luminescence, 24 h; 0 = TNF only, 100 = no-TNF cells; activation (protection from cell death), % at 10 µM;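 active means activation, meaning protection from cell death, of at least 50% relative to plate controls; inactive means activation below 50%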;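 further: necroptosis triggered by 40 ng/mL TNF-alpha added together with compound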
# Numbers without * were called inactive; ? = inconclusive; . = no result given; + = active, no number.
SMILES,RanGTP-Impb inh,L929 necroptosis,Hck Nef HTS,Runt-SMMHC FRET,Runt-CBFb FRET,TNF death inh
CN1CCN(c2nc3ccccc3nc2C(C#N)S(=O)(=O)c2ccccc2)CC1 (stereo unspecified),64.3*,1.5,-31.5,-4.3,41.8,1.6
CCOC(=O)c1c(NC(=O)c2c(C(=O)O)cccc2[N+](=O)[O-])sc2c1CCCC2,0.0,.,.,.,.,.
Nc1[nH]n2c(=O)cc(-c3ccccc3)nc2c1N=Nc1ccc2c(c1)OCO2,-0.5,2.8,31.1,-5.4,12.4,-0.1
O=C(CN(C(=O)CCC(=O)Nc1nccs1)C1CCCC1)NCc1ccc2c(c1)OCO2,-3.8,1.4,-8.9,0.7,0.9,0.4
Cc1cccc(OCC(=O)Nc2cc(NC(=O)COc3cccc(C)c3)cc(C(=O)O)c2)c1,4.6,.,.,.,.,.
COc1ccc(C2=NOC(C(=O)Nc3cc(C)on3)C2)cc1OC (stereo unspecified),2.8,-0.2,20.1,0.3,2.9,3.1
O=S(=O)(Cc1ccc(Cl)cc1)N1CCN(Cc2ccc3c(c2)OCO3)CC1,5.5,-0.1,9.9,-0.8,-0.1,1.5
Cc1c(Cc2ccccc2)c(NCCCO)n2c(nc3ccccc32)c1C#N,?,1.3,-1.7,77.6*,56.7*,-1.3
CCN1C(=O)N/C(=C/c2ccc(Sc3ccc(C)cc3)o2)C1=O,22.7*,-0.1,-0.3,18.7,5.2,-0.5
COc1ccc(CN(Cc2ccc(OC)cc2)S(=O)(=O)c2ccc(-n3cnnn3)c(C)c2)cc1,27.1*,-0.1,11.5,-0.6,-1.9,0.3
CN(CC1CCOCC1)C(=O)CC1C(=O)NCCN1Cc1cccc(Oc2ccccc2)c1 (stereo unspecified),6.0,0.3,-7.6,0.1,-0.8,0.7
CN1Cc2sc(NC(=S)NC(=O)c3ccccc3)c(C#N)c2CC1(C)C,144.8*,2.1,8.6,67.1*,14.0,3.5
O=C(OC1CCCCC1)c1ccc2c(c1)C1C=CCC1C(C(=O)O)N2 (stereo unspecified),.,2.8,77.0*,-2.7,-4.3,-2.5
O=C(O)CC(c1ccccc1)N1C(=O)c2ccccc2C1=O (stereo unspecified),10.8,.,.,.,.,.
C=CCOc1ccc(/C=C(\C#N)C(=O)Nc2ccccn2)cc1,17.1*,.,.,.,.,.
Cc1c(CCOC(=O)c2cc([N+](=O)[O-])cc([N+](=O)[O-])c2)sc[n+]1CCCCS(=O)(=O)[O-],-0.5,1.2,15.0,-0.1,0.1,0.9
COc1cccc(-n2c(CN3CCN(c4ccccc4)CC3)nc3ccc([N+](=O)[O-])cc3c2=O)c1,1.4,-0.2,0.9,-6.4,10.1,0.8
COC(=O)Cn1c(=O)c2c(n(Cc3ccccc3)c1=O)N/C(=C/c1ccc(OC)cc1)C2=O,20.5*,-0.1,15.0,30.1,-20.1,0.4
CC(C)CCNC(=O)C1CCN(S(=O)(=O)c2ccc(-n3cnnn3)cc2)CC1,3.6,.,.,.,.,.
Cc1cc(N/N=C/c2ccc(O)cc2O)c2ccccc2n1,1.9,.,.,.,.,.
Cc1nn(CC(=O)N2CCC(N3CCCCC3)CC2)c(=O)c2c1sc1ccccc12,2.5,.,.,.,.,.
CCc1ccc(/C=C2\Oc3cc(OC(=O)N4CCOCC4)ccc3C2=O)cc1,1.6,0.7,2.7,11.0,-0.5,0.0
CCC(CC)COC(=O)C1=C(C)NC(=O)NC1c1ccc(N(C)C)cc1 (stereo unspecified),16.0*,.,.,.,.,.
CC(NC(=O)OCc1ccccc1)C(=O)Oc1cc2oc(=O)cc(-c3ccccc3)c2cc1Cl (stereo unspecified),-5.9,0.2,1.3,60.1*,18.9,1.7
Cn1c(=O)c(-c2cc(=O)[nH][nH]2)c(O)c2ccccc21,2.1,-1.1,1.0,1.9,1.6,-0.9
SMILES,RanGTP-Impb inh,L929 necroptosis,Hck Nef HTS,Runt-SMMHC FRET,Runt-CBFb FRET,TNF death inh
CCOCCCNC(=S)NCCNc1nc2ccc(C)cc2cc1C#N,30.8*,0.9,9.0,111.2*,81.2*,-1.1
COc1cccc(-c2ccc(NC(=O)C3CCCN(Cc4cnn(C(C)C)c4)C3)cc2)c1 (stereo unspecified),-1.0,.,.,.,.,.
Cc1cc(-n2c(=O)c(C#N)cc3c(=O)n4cccc(C)c4nc32)no1,183.8*,0.2,190.0*,60.5*,18.4,-1.1
Cc1ccc(NC(=O)Cc2c(O)c3ccccc3[nH]c2=O)c(C)c1,0.5,-0.1,-0.1,-1.2,-1.6,-0.5
Oc1ccc(/C=N/Nc2cc(N3CCCC3)nc(N3CCCC3)n2)cc1,85.8*,0.2,0.5,-0.8,2.2,-0.1
Cc1ccc(C)c(-n2c(=O)c(C#N)cc3c(=O)n4ccccc4nc32)c1,107.6*,0.3,+,89.6*,3.0,-0.8
O=C(NCCO)c1ccc2[nH]c3c(c2c1)CCCC3,18.3*,2.8,1.3,1.2,0.9,0.9
O=C1N/C(=C\c2ccc(O)cc2)C(O)=C1C=NCc1ccccc1,-2.2,0.4,69.3*,-2.7,1.7,-20.7
O=C1C2C(C(=O)N1/N=C/c1ccc(N3CCCCC3)o1)C1C=CC2C12CC2 (stereo unspecified),3.0,2.8,5.7,1.4,2.0,1.8
CCOC(=O)CN1C(=O)S/C(=C\c2ccc(-c3ccc(C(=O)O)c(Cl)c3)o2)C1=O,23.0*,.,.,.,.,.
CC(C)CN1CCN(Cc2ccc3ncccc3c2)CC1CCO (stereo unspecified),-2.2,-0.5,-5.4,-2.7,-2.0,1.4
O=C(O)c1ccc(S(=O)(=O)NCC2CCCCC2)cc1,-0.3,.,.,.,.,.
Cc1[nH]n(-c2ccccc2)c(=O)c1C=Nc1ccc(S(=O)(=O)N=C(N)N)cc1,-1.4,-0.2,18.0,-2.7,-1.3,-2.9
N#Cc1c(N)n(CCNC(=O)c2ccccc2)c2nc3ccccc3nc12,58.1*,.,11.6,76.0*,110.9*,-1.0
COc1ccc(-n2c(=O)cc(N3CCN(Cc4ccccc4)CC3)[nH]c2=O)cc1,?,0.1,22.8,-1.2,.,-0.9
CCOC(=O)C1(Cc2ccccc2C(F)(F)F)CCN(C2CCN(C(C)=O)CC2)CC1,-1.7,-0.5,-1.4,0.6,-3.5,0.8
Cc1ccc2nc3c(cc(C(=O)NCC4CCCO4)c(=N)n3CC3CCCO3)c(=O)n2c1 (stereo unspecified),174.9*,.,.,.,.,.
Clc1ccc2nc(N3CCNCC3)nc(-c3ccccc3)c2c1,3.9,-0.4,7.3,89.0*,39.3,-12.9
CC(C)(C)NC(=O)NC(=O)CSc1ncccn1,1.8,2.2,7.3,-0.5,1.5,4.7
CC1(C)CC(=O)C2=C(C1)N(c1cccc(O)c1)C1=C(C2)C(=O)CC(C)(C)C1,73.7*,-0.4,11.2,57.4*,34.0,-18.2
C=C(C)Cc1c(C)c(C#N)c2nc3ccccc3n2c1NCCCN(C)C,38.1*,-0.1,-22.1,26.1,17.3,-0.5
c1ccc(-c2nc3cccnc3nc2-c2ccccc2)cc1,0.1,.,.,.,.,.
